Legend:
[1] = Cytotoxicity against human HEK293 cells assessed as cell viability incubated for 72 hrs by Alamar blue assay; format: cell-based
Outline: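 HEK293 cells handled with the same incubation, compound addition and timing as the 72 h parasite assay. Alamar Blue, diluted in growth medium, was incubated 4 h at 37 °C/5% CO2, then 20 h at room temperature before plate read.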

[2] = Intrinsic clearance in human liver microsomes at […] by LC-MS/MS analysis; format: ADME, Microsome
Outline: (§1)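 Liver microsomes (human, mouse or rat) at 0.4 mg/mL protein, 37 °C, with an NADPH-regenerating system. Compound at 0.25 or 0.5 μM. Acetonitrile/diazepam quench, LC-MS quantitation. CLint from the first-order degradation rate constant.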

[3] = Intrinsic clearance in rat liver microsomes at […] by LC-MS/MS analysis; format: ADME, Microsome; outline: as §1
[4] = Intrinsic clearance in mouse liver microsomes at […] by LC-MS/MS analysis; format: ADME, Microsome; outline: as §1
[5] = Apparent permeability of the compound from apical to basolateral side in human Caco-2 cells at 20 uM measured after 120 mins by LC-MS analysis; format: ADME, cell-based
Outline: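 Caco-2 monolayers, apical-to-basolateral direction, in pH 7.4 HBSS with 20 mM HEPES on both sides. Donor at nominal 20 μM, 0.1% DMSO final. Flux followed over 120 min. Quantified by LC-MS with mass balance to derive Papp.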

[6] = Intrinsic clearance in human hepatocytes measured per 10^6 cells at 0.25 uM by LC-MS analysis; format: ADME, cell-based, Hepatocyte; conditions: read-out: CLH
Outline: (§2)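 Compound at 0.25 μM incubated with cryopreserved human or rat hepatocytes (1×10^6 cells/mL) in Krebs–Henseleit buffer at 37 °C. Quenched with acetonitrile containing diazepam. LC-MS quantitation. CLint from the first-order degradation rate constant.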

[7] = Intrinsic clearance in rat hepatocytes measured per 10^6 cells at 0.25 uM by LC-MS analysis; format: ADME, cell-based, Hepatocyte; conditions: read-out: CLH; outline: as §2
[8] = Stability in human plasma assessed as compound remaining at 1000 ng/ml after 2 hrs by LC-MS analysis; format: ADME, cell-free; conditions: read-out: Stability
Outline: (§3)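 Pooled plasma (human, 3 donors; or male Sprague Dawley rat) spiked to nominal 1000 ng/mL, with at most 0.2% DMSO and 0.4% acetonitrile final. Held at 37 °C with timed aliquots. LC-MS against matrix standards with diazepam internal standard. Percent remaining is relative to the 5 min sample.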

[9] = Stability in Sprague-Dawley rat plasma assessed as compound remaining at 1000 ng/ml after 2 hrs by LC-MS analysis; format: ADME, cell-free; conditions: read-out: Stability; outline: as §3
[10] = Fraction unbound in human plasma; format: ADME, cell-free
Outline: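 Human plasma protein binding measured by rapid equilibrium dialysis.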

[11] = target: CYP2D6 (Homo sapiens, UniProt P10635); assay: Inhibition of CYP2D6 (unknown origin) at 10 uM by UPLC-MS analysis relative to control; format: ADME
CYP2D6, sequence (P10635 whole entry): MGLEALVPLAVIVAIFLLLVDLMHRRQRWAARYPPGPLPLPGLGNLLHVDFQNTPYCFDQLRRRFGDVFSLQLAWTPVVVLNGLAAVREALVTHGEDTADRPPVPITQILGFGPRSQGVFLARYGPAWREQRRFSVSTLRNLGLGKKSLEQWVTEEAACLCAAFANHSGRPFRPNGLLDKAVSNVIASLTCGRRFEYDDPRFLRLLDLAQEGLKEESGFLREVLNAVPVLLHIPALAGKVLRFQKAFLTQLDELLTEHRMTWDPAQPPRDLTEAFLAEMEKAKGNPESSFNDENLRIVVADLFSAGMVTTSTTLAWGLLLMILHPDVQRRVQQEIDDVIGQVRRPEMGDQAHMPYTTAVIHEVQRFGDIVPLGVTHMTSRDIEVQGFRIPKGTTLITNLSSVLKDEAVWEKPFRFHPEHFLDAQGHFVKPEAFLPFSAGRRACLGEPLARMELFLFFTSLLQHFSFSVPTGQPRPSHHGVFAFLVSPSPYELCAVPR
Outline: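 Human liver microsomes, using a substrate-specific metabolite approach. Test compound at 1 and 10 μM. Reference inhibitors: furafylline (1A2), sulfaphenazole (2C9), quinidine (2D6), ketoconazole (3A4). Specific metabolites quantified by UPLC-MS. Percent inhibition relative to incubation without inhibitor.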

[12] = system: Plasmodium falciparum; assay: Antiplasmodial activity against liver stage Plasmodium falciparum NF54 sporozoites infected in human hepatocytes assessed as parasite killing measured after 96 hrs by schizont assay; format: functional, organism-based; conditions: NF54, 96 h
[13] = system: Plasmodium falciparum; assay: Antiplasmodial activity against liver stage Plasmodium falciparum NF54 sporozoites infected in human hepatocytes assessed as maximal parasite killing measured after 96 hrs by schizont assay relative to control; format: functional
[14] = system: Hepatocyte; assay: Cytotoxicity against human hepatocyte measured after 96 hrs; format: cell-based; conditions: hepatocytes
[15] = system: Plasmodium falciparum; assay: Antiplasmodial activity against asexual blood stage Plasmodium falciparum 3D7 (MR4) infected in erythrocytes assessed as parasite reduction ratio at 10 times of IC50 concentration treated up to 120 hrs measured after 21 days of serial dilution; format: functional; conditions: time hrs <=120
Outline: (§4)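 Samples taken every 24 h and washed free of drug. Viable parasites counted by limiting dilution: 3-fold serial dilutions, four independent series, growth scored at 21 days and confirmed at 28 days.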

[16] = system: Plasmodium falciparum; assay: Antiplasmodial activity against asexual blood stage Plasmodium falciparum 3D7 (MR4) infected in erythrocytes assessed as parasite clearance time for 99.9% organism; format: functional; outline: as §4
[17] = system: Plasmodium falciparum; assay: Antimalarial activity against Plasmodium falciparum K1 harbouring Pf-crt, Pf-mdrl,Pf-dhfr, Pf-dhps mutated loci assessed as inhibition of parasite growth incubated for […] by [3H]hypoxanthine incorporation assay based liquid scintillation counting method; format: functional, organism-based
Outline: (§5)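 Drug-resistant laboratory P. falciparum strains were compared against the sensitive strain NF54. Growth inhibition was read by a modified [3H]hypoxanthine incorporation assay over 72 h. IC50 is the mean of two independent biological replicates. Chloroquine and artesunate served as controls.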

[18] = system: Plasmodium falciparum; assay: Antimalarial activity against Plasmodium falciparum 7G8 harbouring Pf-crt, Pf-mdrl,Pf-dhfr, Pf-dhps mutated loci assessed as inhibition of parasite growth incubated for […] by [3H]hypoxanthine incorporation assay based liquid scintillation counting method; format: functional, organism-based; outline: as §5
[19] = system: Plasmodium falciparum; assay: Antimalarial activity against Plasmodium falciparum TM90C2b harbouring Pf-crt, Pf-mdrl,Pfd-hfr, Pf-cytbQ0 mutated loci assessed as inhibition of parasite growth incubated for […] by [3H]hypoxanthine incorporation assay based liquid scintillation counting method; format: functional, organism-based; outline: as §5
[20] = system: Plasmodium falciparum; assay: Antimalarial activity against wild type Plasmodium falciparum Dd2 assessed as inhibition of parasite growth incubated for […] by [3H]hypoxanthine incorporation assay based liquid scintillation counting method; format: functional, organism-based
Outline: (§6)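 Genetically engineered P. falciparum lines carried mutations introduced into the Dd2 wild-type strain, which was tested alongside them. Growth inhibition was read by [3H]hypoxanthine incorporation over 72 h. IC50 is the mean of two independent biological replicates. Chloroquine and artesunate served as controls.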

[21] = system: Plasmodium falciparum; assay: Antimalarial activity against Plasmodium falciparum Dd2 DSM265 mutant harbouring […] assessed as inhibition of parasite growth incubated for […] by [3H]hypoxanthine incorporation assay based liquid scintillation counting method; format: functional, organism-based; outline: as §6
[22] = system: Plasmodium falciparum; assay: Antimalarial activity against Plasmodium falciparum Dd2 DDD498 mutant harbouring Pf-cytB assessed as inhibition of parasite growth incubated for […] by [3H]hypoxanthine incorporation assay based liquid scintillation counting method; format: functional, organism-based; outline: as §6
[23] = Ratio of drug level in whole blood to plasma in Sprague-Dawley rat by LC-MS analysis; format: ADME, cell-free; conditions: whole blood and plasma
Outline: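 Apparent whole-blood-to-plasma partitioning measured in vitro in rat blood.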

[24] = system: Plasmodium falciparum; assay: Antimalarial activity against Plasmodium falciparum 3D70087/N9 infected in humanized NODscidlL2Rgamma null mouse model assessed as reduction in parasitemia at 100 mg/kg, po for 4 consecutive days measured after 7 days of post infection relative to control; format: functional; conditions: 3D70087/N9, po, 96 h, time 4 day
Outline: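 P. falciparum humanized SCID mouse model. Monosodium tetrahydrate salt given orally at 50 or 100 mg/kg on 4 consecutive days, n = 2 mice per group. Parasitemia read at day 7 post infection versus untreated controls.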

[25] = system: Plasmodium falciparum; assay: Antimalarial activity against Plasmodium falciparum Dd2 […] mutant harbouring Pf-car1 assessed as inhibition of parasite growth incubated for […] by [3H]hypoxanthine incorporation assay based liquid scintillation counting method; format: functional, organism-based; outline: as §6
[26] = system: Plasmodium falciparum; assay: Antimalarial activity against Plasmodium falciparum Dd2 MMV048 mutant harbouring Pf-pi4k assessed as inhibition of parasite growth incubated for […] by [3H]hypoxanthine incorporation assay based liquid scintillation counting method; format: functional, organism-based; outline: as §6
[27] = system: Plasmodium falciparum; assay: Antimalarial activity against Plasmodium falciparum NF54 assessed as inhibition of parasite growth incubated for 72 hrs by [3H]hypoxanthine incorporation assay based liquid scintillation counting method

CCc1cccc(CNC(=O)c2nc3cccc(COCc4ccc(C(=O)O)cc4)c3c(=O)[nH]2)c1
CC50 at 72 h [1]: > 40 µM | CLH [2]: 35 uL/ml.millig | CLH [3]: 36 uL/ml.millig | CLH [4]: 183 uL/ml.millig | Papp A→B at 2 h, 20 µM [5]: 350 nm/s | hepatocyte CLint at 0.25 µM [6]: 15 µL/min/1e6 cells | hepatocyte CLint at 0.25 µM [7]: 6 µL/min/1e6 cells | remaining at 2 h, 1000 ng/ml [8]: 100% | remaining at 2 h, 1000 ng/ml [9]: 93.4% | Fu [10]: 0.2% | inhibition at 10 µM [11]: < 10% | IC50 [12]: 0.075 µM | Emax [13]: 50% | Activity [14]: Non-Toxic | Ratio [15]: 4.6 | Time [16]: 32 h | IC50 [17]: 0.031 µM | IC50 [18]: 0.016 µM | IC50 [19]: 0.024 µM | IC50 [20]: 0.033 µM | IC50 [21]: 0.023 µM | IC50 [22]: 0.019 µM | blood plasma ratio [23]: 0.62 | inhibition in vivo at 100 mg/kg [24]: 89% | IC50 [25]: 0.018 µM | IC50 [26]: 0.027 µM | IC50 [27]: 0.06 µM

From ChEMBL document CHEMBL4828745, “Discovery and Structure-Activity Relationships of Quinazolinone-2-carboxamide Derivatives as Novel Orally Efficacious Antimalarials” (J Med Chem, 2021)
